The source made the active and inactive calls. The calls are words filed in the database; no cut-off is given here.
Experiments:
[1] = system: Plasmodium falciparum; experiment: Antiplasmodial activity against chloroquine-sensitive Plasmodium falciparum Ghana in human erythrocytes after 72 hrs by Malstat assay; type: functional, organism-based
Procedure, shortened: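 P. falciparum Ghana strain grown in human erythrocytes in RPMI-1640 at 37 °C under 3% O2, 4% CO2, 93% N2. Exposure to compounds lasted 72 h. Multiplication was read by Malstat with absorbance at 655 nm, and % growth inhibition was taken against negative blanks.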

[2] = Cytotoxicity against human MRC5 SV2 cells after 72 hrs by resazurin-based fluorometric assay; type: cell-based; settings: MRC5, 72 h
Procedure, shortened: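 MRC-5 SV2 fibroblasts were kept in MEM with 20 mM L-glutamine and 5% FCS at 37 °C, 5% CO2. Cells were seeded at 10⁴/well onto prediluted compounds and incubated 72 h. Viability was read fluorimetrically after resazurin addition.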

[3] = Selectivity index, ratio of IC50 for human MRC5 SV2 cells to IC50 for chloroquine-sensitive Plasmodium falciparum Ghana; type: toxicity, cell-based; settings: read-out: Ratio IC50
[4] = biological target: Nucleic Acid; experiment: Binding affinity to DNA assessed as intercalation after 24 hrs by DNA-methyl green assay; type: nucleic-acid assay
Procedure, shortened: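 DNA-methyl green reagent (20 mg in 100 mL 0.05 M Tris HCl pH 7.5 with 7.5 mM MgSO4, stirred 24 h at 37 °C) was added to dried compound. A620 was read at 0 and after 24 h at 25 °C. […] Cryptolepine was the positive control.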

[5] = biological target: T1, Histidine-rich protein PFHRP-II (Plasmodium falciparum, UniProt P05227); experiment: Inhibition of beta-hematin formation after 18 hrs by microtiter plate assay; type: functional
T1 sequence (P05227 whole entry): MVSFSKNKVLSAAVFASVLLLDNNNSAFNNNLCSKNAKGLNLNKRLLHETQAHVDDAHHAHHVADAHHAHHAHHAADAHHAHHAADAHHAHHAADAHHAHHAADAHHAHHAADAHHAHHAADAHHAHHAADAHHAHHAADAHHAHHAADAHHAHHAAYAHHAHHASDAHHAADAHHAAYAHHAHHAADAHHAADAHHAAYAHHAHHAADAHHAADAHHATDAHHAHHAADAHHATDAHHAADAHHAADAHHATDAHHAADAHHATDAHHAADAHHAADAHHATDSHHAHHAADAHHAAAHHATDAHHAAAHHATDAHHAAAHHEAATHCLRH

[6] = biological target: T1, Histidine-rich protein PFHRP-II; experiment: (§1) Inhibition of beta-hematin formation at 5 milliequivalent after 18 hrs by microtiter plate assay; type: functional
[7] = Toxicity in Swiss mice (Mus musculus) infected with chloroquine-sensitive Plasmodium berghei ANKA assessed as mortality at 50 mg/kg, intraperitoneally administered 4 to 6 hrs after infection for 5 consecutive days measured within 7 days of postinfection; type: organism-based; parameters: dose 50 mg/kg, route intraperitoneal; settings: in vivo, ip, read-out: Activity
Procedure, shortened: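 Swiss mice were infected intraperitoneally with 4 × 10⁸ erythrocytes carrying chloroquine-sensitive P. berghei ANKA. They were dosed intraperitoneally at 50 mg/kg daily for five consecutive days. Parasitaemia was read on Giemsa-stained blood smears on days 4 and 7.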

[8] = biological target: T2, Histidine-rich protein PFHRP-II (Plasmodium falciparum) (UniProt P05227); experiment: as §1; type: functional
T2 sequence (whole entry): T1 sequence (P05227 whole entry)

[9] = system: Plasmodium berghei; experiment: Antiplasmodial activity as reduced parasitaemia against chloroquine-sensitive Plasmodium berghei ANKA infected Swiss mice (Mus musculus) at 50 mg/kg intraperitoneal dose 4-6 hrs post infection on day 4; type: functional; parameters: scale not given: the % may be the effect or the level left
Procedure, shortened: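 Swiss mice were infected ip with 4 × 10⁸ P. berghei ANKA-infected erythrocytes. Treatment was ip at 50 mg/kg daily for five consecutive days. Parasitaemia was scored on Giemsa-stained blood smears on days 4 and 7.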

[10] = system: Plasmodium berghei; experiment: Antiplasmodial activity as reduced parasitaemia against chloroquine-sensitive Plasmodium berghei ANKA infected Swiss mice (Mus musculus) at 20 mg/kg intraperitoneal dose 4-6 hrs post infection on day 4; type: functional, organism-based; parameters: dose 20 mg/kg
Procedure, shortened: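 Mice infected ip with P. berghei ANKA-infected erythrocytes (4 × 10⁸) received the compound intraperitoneally. Parasitaemia was counted on Giemsa-stained blood smears on days 4 and 7.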

SMILES	IC50 [1]	IC50 [2]	selectivity ratio [3]	IC50 [4]	IC50 [5]	IC50 [6]	mortality at 7 days [7]	inhibition [8]	Activity [9]	Activity [10]
CCN(CC)CCCC(C)Nc1ccc2c3cc4ccccc4n(C)c-3nc2c1 (stereo not drawn)	0.01 µM	18 µM	1800	219 µM	4.4 milliequivalent	–	–	–	–	–
Clc1ccc2nc3[nH]c4ccccc4c3c(NCCN3CCCC3)c2c1	3 µM	> 64 µM	> 21	> 1000 µM	5.4 milliequivalent	–	–	–	–	–
Clc1ccc2nc3[nH]c4ccccc4c3c(N3CCC(N4CCCCC4)CC3)c2c1	< 0.25 µM	2 µM	> 8	> 1000 µM	2.2 milliequivalent	–	–	–	–	–
CN1CCN(c2c3c4ccccc4nc-3n(C)c3ccc(Cl)cc23)CC1	2.1 µM	1 µM	0.5	358 µM	–	Not Active	–	–	–	–
Cn1c2nc3ccccc3c-2c(N2CCN(CCO)CC2)c2cc(Cl)ccc21	2.28 µM	0.82 µM	0.4	376 µM	–	Not Active	–	–	–	–
Clc1ccc2c(Cl)c3c(nc2c1)[nH]c1ccccc13	> 64 µM	> 64 µM	–	> 1000 µM	–	Not Active	–	–	–	–
CCN(CC)CCCC(C)Nc1c2c3ccccc3nc-2n(C)c2ccc(Cl)cc12 (stereo not drawn)	0.043 µM	29 µM	674	> 1000 µM	–	–	50%	< 20%	100%	inactive
Cn1c2nc3ccccc3c-2cc2ccc(Cl)cc21	41.1 µM	21 µM	0.5	–	–	–	–	–	–	–
CCN(CC)CCCC(C)Nc1c2c3ccccc3nc-2n(C)c2ccccc12 (stereo not drawn)	0.62 µM	20 µM	32	312 µM	4.11 milliequivalent	–	–	–	–	–
Cn1c2nc3ccccc3c-2cc2cc(Cl)ccc21	52 µM	> 64 µM	> 1	> 1000 µM	1.31 milliequivalent	–	–	–	–	–
CCN(CC)CCCC(C)Nc1c2cc(Cl)ccc2nc2[nH]c3ccccc3c12 (stereo not drawn)	0.12 µM	> 64 µM	> 533	> 1000 µM	2.3 milliequivalent	–	–	–	inactive	–
Cn1c2nc3ccccc3c-2c(N2CCC(N3CCCCC3)CC2)c2cc(Cl)ccc21	2.46 µM	4.4 µM	2	180 µM	–	Not Active	–	–	–	–
Clc1ccc2nc3[nH]c4ccccc4c3c(NCCN3CCOCC3)c2c1	33 µM	> 64 µM	> 2	> 1000 µM	–	Not Active	–	–	–	–
Cn1c2nc3ccccc3c-2c(Cl)c2cc(Cl)ccc21	> 64 µM	> 64 µM	–	> 1000 µM	–	Not Active	–	–	–	–
CN1CCN(c2c3cc(Cl)ccc3nc3[nH]c4ccccc4c23)CC1	2.46 µM	3 µM	1	> 1000 µM	2.09 milliequivalent	–	–	–	–	–
CCN1CCCC1CNc1c2cc(Cl)ccc2nc2[nH]c3ccccc3c12 (stereo not drawn)	0.38 µM	15 µM	39	> 1000 µM	1.53 milliequivalent	–	–	–	–	–
Cn1c2nc3ccccc3c-2c(NCCN2CCOCC2)c2cc(Cl)ccc21	0.69 µM	0.37 µM	0.5	118 µM	–	Not Active	–	–	–	–
CN(C)CCNc1c2c3ccccc3nc-2n(C)c2ccc(Cl)cc12	< 0.25 µM	< 0.25 µM	–	164 µM	–	Not Active	–	–	–	–
Clc1cccc2nc3[nH]c4ccccc4c3c(Cl)c12	> 64 µM	> 64 µM	–	> 1000 µM	–	Not Active	–	–	–	–

— ChEMBL document CHEMBL1138479, “Synthesis and antiplasmodial activity of aminoalkylamino-substituted neocryptolepine derivatives” (J Med Chem, 2009)
